In all, about 200,000 compounds went through this assay and about 2,000 (1%) were called active.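 How the source made its calls: active means inhibition above the campaign mean inhibition of all tested compounds plus 3 SD (cut at about 20% in these data); inactive means the rest.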 The list comes from a sample in which actives are over-represented; it also holds similar structures and randomly drawn compounds.
Biological target: Neuropeptide Y receptor type 1 (Homo sapiens) (UniProt P25929)
Experiment: NPY-Y1 receptor antagonists, primary screen, cell-based (AID 1040);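 further: 0% = DMSO wells given NPY plus isoproterenol and 100% = isoproterenol alone without NPY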
Details: HEK293-CNG Y1 cells, membrane potential fluorescence; at 3.6 µM; hits give high values; NPY at EC95, then isoproterenol
Summary of the method: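 Material: HEK293 cells co-expressing NPY Y1 receptor and cyclic-nucleotide gated channel. Timing: compound incubation 1 h at room temperature, readout 45 min post-stimulation. Signal: fluorescence, membrane potential probe.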

Sequence of Neuropeptide Y receptor type 1 (Homo sapiens) (P25929 whole entry, looked up): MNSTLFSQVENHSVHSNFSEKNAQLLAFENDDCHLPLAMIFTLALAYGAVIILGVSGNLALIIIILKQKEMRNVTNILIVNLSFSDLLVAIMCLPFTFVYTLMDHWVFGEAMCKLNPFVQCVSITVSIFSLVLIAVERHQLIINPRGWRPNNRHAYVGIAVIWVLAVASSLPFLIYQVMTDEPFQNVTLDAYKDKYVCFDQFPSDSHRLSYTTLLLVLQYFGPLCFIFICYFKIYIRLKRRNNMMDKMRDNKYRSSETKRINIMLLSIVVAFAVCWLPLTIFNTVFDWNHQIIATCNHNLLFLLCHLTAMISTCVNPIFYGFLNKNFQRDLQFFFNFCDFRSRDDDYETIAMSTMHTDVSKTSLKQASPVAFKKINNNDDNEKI

inhibition, inactive:
Cc1ccccc1NC(=O)NC1(C(=O)N2CCCC2)CCCCC1 0.5%, CCC(=O)Nc1cccc(NC(=O)CSc2nnnn2C2CCCC2)c1 3.57%, CCCc1[nH]nc2c1C(C1CC=CCC1)C(C#N)=C(N)O2 (centres undefined) -5.43%, COc1ccc(/C=N/NC(=O)Cn2cc(C(F)(F)F)ccc2=O)cc1 0.12%, COc1cccc(OC)c1C(=O)NC(=S)Nc1ccc(N2CCOCC2)c(Cl)c1 9.33%, Cn1c(=O)c2c(ncn2CCc2ccccc2)n(C)c1=O -0.86%, CN(C)CCCO/N=C(\c1ccccc1)c1ccncc1 -1.1%, CCCCN(CC)C(=O)c1ccc2c(c1)OCO2 -2.36%, CC(NC(=O)COC(=O)C1CCN(S(=O)(=O)c2ccccc2C(F)(F)F)CC1)c1ccccc1 (centres undefined) -0.58%, CC(C)N(C(=O)CSc1nc(COc2ccccc2)nc2ccccc12)C(C)C 3.31%, CCC(C)NC(=O)CN(C1CCCCC1)S(C)(=O)=O (centres undefined) 0.13%, Cc1nc(-c2ccccc2)sc1C(=O)/C=C/N(C)C 6.13%, C=C(C)Cn1c(SCC(=O)NCc2ccco2)nc2sc3c(c2c1=O)CCC3 8.57%, CC(Nc1nc(N2CCOCC2)nc2ccccc12)c1ccccc1 (centres undefined) 8.28%, O=C(CN1CCN(c2ccc(O)cc2)CC1)NC1CCCc2ccccc21 (centres undefined) 4.77%, O=C(CCCn1c(SCC(=O)c2ccc(F)cc2)nc2ccccc2c1=O)NCc1ccco1 3.6%, Nc1nc(SCC(=O)NNc2c(Cl)cc(Cl)cc2Cl)n[nH]1 8.35%, CCc1cccc(NC(=O)CCNS(=O)(=O)c2cccc3nonc23)c1 0.89%, O=c1[nH]c2ccccc2s1 1.2%, NC(N)=N/N=C/c1ccc(Cl)c([N+](=O)[O-])c1 3.89%, CCOc1ccccc1Nc1ccc(C(=O)O)cc1[N+](=O)[O-] 3.86%, CC(C)C(c1nnnn1C1CCCC1)N1CCN(c2ccccc2F)CC1 (centres undefined) 10.8%, O=C(CCCNS(=O)(=O)c1cccc2nsnc12)NCCN1CCN(c2ccccc2F)CC1 1.63%, COc1ccccc1C(=O)Nc1ccc(NC(=O)c2ccco2)c(C)c1 2.31%, Cc1cccc(-c2ncc(CN3CCC(CO)(CCCc4ccccc4)CC3)cn2)c1 4.93%, COc1ccc(CCNC2=C(Cl)C(=O)N(Cc3ccccc3)C2=O)cc1OC -3.95%, O=C(Nc1ccc(N2C(=O)c3cccc4cccc(c34)C2=O)cc1)c1ccc(N2CCCCC2)c([N+](=O)[O-])c1 -0.12%, CN(Cc1ccccc1)Cc1ccccc1F 0.6%, Cc1cccc(C)c1OCC(O)CN1CCCCC1 (centres undefined) 6.39%, O=C1C(=O)N(c2ccccc2)c2ccccc21 7.08%, C(=C\c1ccccc1)/CSc1nnc(-c2cccnc2)n1Cc1ccco1 9.54%, CCC1(CC)NC(=O)N(CC(=O)OCC(=O)NC(=O)c2ccccc2)C1=O 1.96%, c1ccc(Nc2nc(N3CCOCC3)c3ccccc3n2)cc1 3.28%, Clc1ccc(-c2cc(COc3ccccc3)no2)cc1Cl 5%, c1ccc(-c2oc3ncnc(N4CCOCC4)c3c2-c2ccccc2)cc1 4.24%, COC(=O)COc1cccc2c(=O)n(CC(=O)NCCc3ccc(OC)c(OC)c3)ccc12 -1.97%, O=C(NCCNc1ccc([N+](=O)[O-])cc1)c1cccc2c(Br)cccc12 10.2%, CC(=O)Oc1c(C(=O)c2nnc(C)o2)c(=O)n(Cc2ccccc2)c2ccccc12 1.05%, COc1ccc(C(CC(=O)O)NC(=O)Cc2ccccc2)cc1 (centres undefined) -4.05%, CN1CCN(c2ccc(NC(=O)c3ccc4c(c3)OCCO4)cc2Cl)CC1 12%, CCOC(=O)Nc1ccccc1N1C(=O)c2ccccc2C1=O -3.15%, O=S(=O)(NCCSc1ccccn1)c1ccc(Cl)cc1 7.92%, CCS(=O)(=O)n1nc(-c2ccc(OC)cc2)nc1SC 3.74%, Cc1ccc2nc(-c3ccc(NC(=O)CN(C)S(=O)(=O)c4ccccc4)cc3)sc2c1 -3.73%, COCCCNC(=S)N(Cc1ccccc1)Cc1ccc(F)cc1 2.32%, S=c1[nH]nc(Nc2ccccc2)s1 7.84%, c1ccc(-c2nnc(N3CCOCC3)c3ccccc23)cc1 -0.9%, O=C1Nc2cc(Cl)c(Cl)cc2N(O)N1c1ccccc1Cl 1.81%, O=C(O)c1ccccc1-c1ccccc1C(=O)Nc1nccs1 2.4%, CC(=O)NCCC(=O)Nc1nc(C)c(Cc2ccc3c(c2)OCO3)s1 3.53%, Cc1ccc(S(=O)(=O)NC(C(=O)N2CCOCCOCCOCCOCC2)c2ccccc2)cc1 (centres undefined) 5.72%, O=C(c1ccc(CSc2ccccc2)cc1)N1CCCCCC1 -0.16%, O=c1c2ccccc2c(-c2ccccc2)nn1-c1ccccn1 4.37%, O=C(COc1cccc(F)c1)Oc1ccc(C(=O)c2ccccc2)cc1 2.24%, O=C(O)CSc1nccn1-c1cccc(Cl)c1 7.38%, COC(=O)CSc1nc(C2CC2)nc2ccccc12 3.03%, O=C(NCc1ccco1)c1ccc(NS(=O)(=O)c2cccc([N+](=O)[O-])c2)cc1 -0.88%, O=C(Nc1ccccc1N1CCCCC1)c1cccc(F)c1 13.7%, CCCC(=O)Nc1nc2ccc(NC(=O)c3cccnc3)cc2s1 2.46%, O=C(c1cccc(C(=O)N2CCc3ccccc32)n1)N1CCc2ccccc21 10.5%, CS(=O)(=O)n1nc(-c2ccccc2)nc1NCc1ccco1 -0.86%, Cc1ccsc1C(=O)N/N=C/c1ccc([N+](=O)[O-])cc1 2.54%, OC(COCC1COc2ccccc2O1)CN1CCN(c2ccc(F)cc2)CC1 (centres undefined) -9.16%, CC1CCc2c(sc3nc4n(c(=O)c23)CCS4)C1 (centres undefined) -3.28%, CCCCCOC(=O)c1ccc(N2C(=O)C3C4C=CC(C4)C3C2=O)cc1 (centres undefined) -0.77%, COc1ccc(-c2cc(-c3ccc(N)cc3)nc(N)c2C#N)cc1OC 7.06%, Cc1ccc(COc2ccc(/C=N/NC(=O)CN3CCCCC3)cc2)cc1 16.6%, OC(COc1ccc(CN2CCSCC2)cc1)CN1CCCCC1 (centres undefined) 6.88%, O=C(CCC(=O)OCc1ccc(Cl)cc1)Nc1ccccc1 -2.82%, Cc1cccc(N2CCC(NCc3c(C(=O)N4CCCCC4)nc4c(C)cccn34)CC2)c1 11%, COC(=O)c1ccc(/C=N/OCC(=O)Nc2cc(F)ccc2F)cc1 11.1%, CSCC[C@H](NC(=O)OC(C)(C)C)C(=O)N/N=C/c1cc2ccc(C)cc2nc1Cl -2.75%, Cc1c(/C=N\NC(=O)c2cc3ccccc3o2)c2ccccc2n1C 8.68%, CC1CC1C(=O)OCC(=O)c1c(N)n(C)c(=O)n(C)c1=O (centres undefined) 0.59%

inhibition, active:
O=C(Nc1ccccc1N1CCN(c2ccccc2)CC1)c1cccc(F)c1 44.1%, COc1ccccc1N(C(=O)Cn1nnc2ccccc21)C(C(=O)NCc1ccco1)c1ccc(C)o1 (centres undefined) 21.5%, c1ccc2c(NC3C4CC5CC(C4)CC3C5)nc(N3CCOCC3)nc2c1 (centres undefined) 31.8%, O=C(CSc1nc2cc3c(cc2c(=O)n1CCC1=CCCCC1)OCO3)NCc1ccco1 26.8%, CC(C)(C)NCc1cc(Br)ccc1OC1CCCC1 37.7%, CCC(=O)c1c[nH]c(C(=O)NCC2CCCO2)c1 (centres undefined) 55.6%, O=c1c2ccccc2nc2n1C1(CCCCC1)Cc1ccccc1-2 32%, NC(N)=N/N=C/c1ccc(OCc2ccc(Cl)cc2Cl)cc1 22.1%, CCCCc1c(O)nc2n(c1=O)CCS2 20.6%, O=C(NC(Nc1nc2ccc([N+](=O)[O-])cc2s1)(C(F)(F)F)C(F)(F)F)c1ccccc1 32.9%, COc1ccc(CCN(C(=O)COc2ccccc2)c2nc(-c3ccccc3)cs2)cc1OC 37.1%, COc1ccc(C)c(Cn2c(-c3nonc3N)nc3ccccc32)c1 20.2%, CCCc1[nH]nc2c1C(c1ccc(Br)s1)C(C#N)=C(N)O2 (centres undefined) 68.6%, CCCOc1ccc(C(=O)C(CCC(CNCC)C(=O)c2ccc(OCCC)cc2)CNCC)cc1 (centres undefined) 41.9%, N=c1n(CCc2ccccc2)c2ccccc2n1Cc1ccccc1F 24.2%, OCC1(CCc2ccccc2)CCN(Cc2ccc3nsnc3c2)CC1 22.8%, COc1cc2c(C(=O)N3CCN(C)CC3)c(CSc3ccccc3)n(C)c2cc1Br 23.3%, CC(C)Cn1cnc2c1c(=O)n(CC(O)c1ccccc1)c(=O)n2CC(C)C (centres undefined) 20.6%, Cc1ccccc1Nc1scc(-c2ccc(Br)cc2)[n+]1-c1ccccc1C 31.6%, CCN1CCN(c2ccc([N+](=O)[O-])cc2C(=O)c2ccc(Cl)cc2)CC1 36.6%

Reference: PubChem BioAssay AID1040 (The Scripps Research Institute Molecular Screening Center, 2008)
